ChEMBL document CHEMBL1932934, “Cyclosulfamide-based derivatives as inhibitors of noroviruses” (Eur J Med Chem, 2012)

Columns and labels:
Norovirus = test: Antiviral activity against Norovirus infected in human HG23 cells assessed as inhibition of viral replication after 24 hrs by quantitative RT-PCR analysis; assay type: functional; conditions: HG23, 24 h, read-out: ED50 (the source's name)
[1] = Cytotoxicity against human HG23 cells after 48 hrs; assay type: cell-based; conditions: read-out: TD50
Summary of the method: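 Cytotoxicity in Norwalk virus replicon-harboring HG23 cells exposed to compound for 48 hr, measured with a commercial cell cytotoxicity assay kit. The median toxic dose (TD50) was calculated from the readout.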

[2] = Therapeutic index, ratio of TD50 for human HG23 cells to ED50 for Norovirus infected in human HG23 cells; assay type: cell-based; conditions: read-out: Ratio TD50/ED50
Summary of the method: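 Index computed as TD50 divided by ED50, both in NV replicon-harboring HG23 cells. TD50 came from a cytotoxicity assay kit after 48 hr of treatment.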

Row | Compound | EC50 (Norovirus) | CC50 at 48 h [1] | selectivity ratio [2]
1 | O=C(O)C1CCN(CCN2CCN(Cc3cccc(Oc4ccccc4)c3)S2(=O)=O)CC1 | 9.1 µM | 210 µM | 
2 | O=S1(=O)N(CCN2CCN(CCN3CCN(Cc4cccc(Oc5ccccc5)c4)S3(=O)=O)CC2)CCN1Cc1cccc(Oc2ccccc2)c1 | 0.4 µM | 5.1 µM | 
3 | O=S1(=O)N(CCN2CCN(Cc3cccc(Oc4ccccc4)c3)S2(=O)=O)CCN1Cc1cccc(Oc2ccccc2)c1 | 1.5 µM | 8.5 µM | 
4 | COC(=O)C1CCN(CCN2CCN(Cc3cccc(Oc4ccccc4)c3)S2(=O)=O)CC1 | 5.5 µM | 180 µM | 
5 | CCN1CCN(C(=O)CN2CCN(Cc3cccc(Oc4ccccc4)c3)S2(=O)=O)CC1 | 5.5 µM | 120 µM | 24
6 | CCOC(=O)N1CCN(CCN2CCN(Cc3cccc(Oc4ccccc4)c3)S2(=O)=O)CC1 | 5.8 µM | 13.5 µM | < 10
7 | COC(=O)C1CCN(C(=O)CN2CCN(Cc3cccc(Oc4ccccc4)c3)S2(=O)=O)CC1 | 4.2 µM | 156 µM | 39
8 | CS(=O)(=O)N1CCN(CCN2CCN(Cc3cccc(Oc4ccccc4)c3)S2(=O)=O)CC1 | 3.2 µM | 12.2 µM | < 10
9 | O=S(=O)(Cc1ccccc1)N1CCN(CCN2CCN(Cc3cccc(Oc4ccccc4)c3)S2(=O)=O)CC1 | 5.3 µM | 9.3 µM | < 10
10 | O=S1(=O)N(CCN2CCCCC2)CCN1Cc1cccc(Oc2ccccc2)c1 | 4.7 µM | 12.3 µM | 
11 | O=C(O)C1CCN(C(=O)CN2CCN(Cc3cccc(Oc4ccccc4)c3)S2(=O)=O)CC1 | > 10 µM | 80.5 µM | 
12 | O=S1(=O)N(CCN2CCOCC2)CCN1Cc1cccc(Oc2ccccc2)c1 | 5.2 µM | 95.4 µM | 
13 | O=S1(=O)N(CCN2CCN(Cc3ccccc3)CC2)CCN1Cc1cccc(Oc2ccccc2)c1 | 4.1 µM | 11.4 µM | < 10
14 | O=C(c1ccc(Cl)cc1)N1CCN(CCN2CCN(Cc3cccc(Oc4ccccc4)c3)S2(=O)=O)CC1 | 7.4 µM | 35.3 µM | < 10
15 | O=C(c1ccc(F)cc1)N1CCN(CCN2CCN(Cc3cccc(Oc4ccccc4)c3)S2(=O)=O)CC1 | 9.7 µM | 80.8 µM | < 10
16 | O=S1(=O)N(CCN2CCNCC2)CCN1Cc1cccc(Oc2ccccc2)c1 | 5.3 µM | 14.6 µM | < 10
17 | O=C(c1cccc(Oc2ccccc2)c1)N1CCN(CCN2CCN(Cc3cccc(Oc4ccccc4)c3)S2(=O)=O)CC1 | 6.2 µM | 32.9 µM | < 10
18 | CCCCS(=O)(=O)N1CCN(CCN2CCN(Cc3cccc(Oc4ccccc4)c3)S2(=O)=O)CC1 | 3.4 µM | 11.1 µM | < 10
